Laboratory results from ChEMBL document CHEMBL1649446, “Comparative antipneumococcal activities of sulopenem and other drugs” (2009).

Legend:
Assay type in all cases: functional
Streptococcus pneumoniae [1] = experiment: Antimicrobial activity against Streptococcus pneumoniae 1 by time-kill analysis
How it was run: (§1)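 Time-kill in cation-adjusted Mueller-Hinton broth with 5% lysed horse blood; inocula 5 × 105 to 5 × 10^6 CFU/ml; drugs at MIC, 2× and 4× MIC; 35°C shaking water bath; viable counts at 0, 3, 6, 12 and 24 h. Bactericidal if ≥3 log10 CFU/ml (99.9%) reduction from original inoculum; 90% and 99% killing also scored.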

Streptococcus pneumoniae [2] = experiment: Antimicrobial activity against Streptococcus pneumoniae isolate 3481 by agar dilution method
How it was run: (§2)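 Agar dilution MIC on Mueller-Hinton agar with 5% sheep blood, inocula 10^4 CFU/spot; amoxicillin-clavulanate combined 1:2; S. pneumoniae ATCC 49619 quality control each run.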

Streptococcus pneumoniae [3] = experiment: Antimicrobial activity against Streptococcus pneumoniae 5 by time-kill analysis; how it was run: as §1
Streptococcus pneumoniae [4] = experiment: Antimicrobial activity against Streptococcus pneumoniae isolate 3282 by agar dilution method
Streptococcus pneumoniae [5] = experiment: Antimicrobial activity against Streptococcus pneumoniae 4 by time-kill analysis
How it was run: (§3)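 Time-kill in cation-adjusted Mueller-Hinton broth with 5% lysed horse blood; inocula 5 × 105 to 5 × 10^6 CFU/ml; drugs at MIC, 2× and 4× MIC; 35°C shaking water bath; viable counts at 0, 3, 6, 12, 24 h. Bactericidal = ≥3 log10 CFU/ml (99.9%) drop from original inoculum; 90%/99%/99.9% killing scored per strain.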

Streptococcus pneumoniae [6] = experiment: Antimicrobial activity against Streptococcus pneumoniae isolate 1055 by agar dilution method
Streptococcus pneumoniae [7] = experiment: Antimicrobial activity against Streptococcus pneumoniae isolate 3346 by agar dilution method
Streptococcus pneumoniae [8] = experiment: Antimicrobial activity against Streptococcus pneumoniae isolate 3275 by agar dilution method; how it was run: as §2
Streptococcus pneumoniae [9] = experiment: Antimicrobial activity against Streptococcus pneumoniae isolate 3374 by agar dilution method; how it was run: as §2
Streptococcus pneumoniae [10] = experiment: Antimicrobial activity against Streptococcus pneumoniae isolate 3681 by agar dilution method; how it was run: as §2
Streptococcus pneumoniae [11] = experiment: Antimicrobial activity against Streptococcus pneumoniae isolate 2617 by agar dilution method; how it was run: as §2
Streptococcus pneumoniae [12] = experiment: Antimicrobial activity against Streptococcus pneumoniae isolate 1146 by agar dilution method; how it was run: as §2
Streptococcus pneumoniae [13] = experiment: Antimicrobial activity against Streptococcus pneumoniae isolate 1424 by agar dilution method; how it was run: as §2
Streptococcus pneumoniae [14] = experiment: Antimicrobial activity against penicillin-intermediate Streptococcus pneumoniae by agar dilution method
Streptococcus pneumoniae [15] = experiment: Antimicrobial activity against Streptococcus pneumoniae isolate 37 by agar dilution method; how it was run: as §2
Streptococcus pneumoniae [16] = experiment: Antimicrobial activity against Streptococcus pneumoniae isolate 1394 by agar dilution method
Streptococcus pneumoniae [17] = experiment: Antimicrobial activity against penicillin-resistant Streptococcus pneumoniae by agar dilution method; how it was run: as §2
Streptococcus pneumoniae [18] = experiment: Antimicrobial activity against Streptococcus pneumoniae 7 by time-kill analysis; how it was run: as §3
Streptococcus pneumoniae [19] = experiment: Antimicrobial activity against Streptococcus pneumoniae isolate 1397 by agar dilution method; how it was run: as §2
Streptococcus pneumoniae [20] = experiment: Antimicrobial activity against Streptococcus pneumoniae isolate 3587 by agar dilution method
Streptococcus pneumoniae [21] = experiment: Antimicrobial activity against Streptococcus pneumoniae 11 by time-kill analysis; how it was run: as §3
Streptococcus pneumoniae [22] = experiment: Antimicrobial activity against Streptococcus pneumoniae 12 by time-kill analysis; how it was run: as §3
Streptococcus pneumoniae [23] = experiment: Antimicrobial activity against Streptococcus pneumoniae isolate 1384 by agar dilution method; how it was run: as §2
Streptococcus pneumoniae [24] = experiment: Antimicrobial activity against Streptococcus pneumoniae isolate 2688 by agar dilution method; how it was run: as §2
Streptococcus pneumoniae [25] = experiment: Antimicrobial activity against Streptococcus pneumoniae isolate 24 by agar dilution method
Streptococcus pneumoniae [26] = experiment: Antimicrobial activity against Streptococcus pneumoniae isolate 2686 by agar dilution method; how it was run: as §2
Streptococcus pneumoniae [27] = experiment: Antimicrobial activity against Streptococcus pneumoniae isolate 3263 by agar dilution method
Streptococcus pneumoniae [28] = experiment: Antimicrobial activity against Streptococcus pneumoniae isolate 2880 by agar dilution method; how it was run: as §2
Streptococcus pneumoniae [29] = experiment: Antimicrobial activity against Streptococcus pneumoniae isolate 2874 by agar dilution method; how it was run: as §2
Streptococcus pneumoniae [30] = experiment: Antimicrobial activity against Streptococcus pneumoniae 19A by agar dilution method; how it was run: as §2
Streptococcus pneumoniae [31] = experiment: Antimicrobial activity against Streptococcus pneumoniae isolate 1564 by agar dilution method
Streptococcus pneumoniae [32] = experiment: Antimicrobial activity against Streptococcus pneumoniae isolate 3412 by agar dilution method; how it was run: as §2
Streptococcus pneumoniae [33] = experiment: Antimicrobial activity against Streptococcus pneumoniae 6 by time-kill analysis; how it was run: as §3
Streptococcus pneumoniae [34] = experiment: Antimicrobial activity against Streptococcus pneumoniae isolate 4755 by agar dilution method; how it was run: as §2
Streptococcus pneumoniae [35] = experiment: Antimicrobial activity against Streptococcus pneumoniae 8 by time-kill analysis; how it was run: as §3
Streptococcus pneumoniae [36] = experiment: Antimicrobial activity against Streptococcus pneumoniae isolate 3260 by agar dilution method
Streptococcus pneumoniae [37] = experiment: Antimicrobial activity against Streptococcus pneumoniae isolate 3455 by agar dilution method
Streptococcus pneumoniae [38] = experiment: Antimicrobial activity against Streptococcus pneumoniae 10 by time-kill analysis; how it was run: as §3
Streptococcus pneumoniae [39] = experiment: Antimicrobial activity against Streptococcus pneumoniae 9 by time-kill analysis; how it was run: as §1
Streptococcus pneumoniae [40] = experiment: Antimicrobial activity against Streptococcus pneumoniae isolate 4747 by agar dilution method; how it was run: as §2
Streptococcus pneumoniae [41] = experiment: Antimicrobial activity against Streptococcus pneumoniae isolate 33 by agar dilution method; how it was run: as §2
Streptococcus pneumoniae [42] = experiment: Antimicrobial activity against Streptococcus pneumoniae isolate 1147 by agar dilution method; how it was run: as §2
Streptococcus pneumoniae [43] = experiment: Antimicrobial activity against Streptococcus pneumoniae 2 by time-kill analysis; how it was run: as §3
Streptococcus pneumoniae [44] = experiment: Antimicrobial activity against Streptococcus pneumoniae isolate 3791 by agar dilution method; how it was run: as §2
Streptococcus pneumoniae [45] = experiment: Antimicrobial activity against penicillin-susceptible Streptococcus pneumoniae by agar dilution method
Streptococcus pneumoniae [46] = experiment: Antimicrobial activity against Streptococcus pneumoniae 3 by time-kill analysis; how it was run: as §3
Streptococcus pneumoniae [47] = experiment: Antimicrobial activity against Streptococcus pneumoniae isolate 3458 by agar dilution method

C[C@@H](O)[C@H]1C(=O)N2C(C(=O)O)=C(S[C@@H]3CN[C@H](C(=O)N(C)C)C3)[C@H](C)[C@H]12 [MEROPENEM]
0.125 mg/L: MIC (Streptococcus pneumoniae [8]) | MIC (Streptococcus pneumoniae [31])
2 mg/L: MIC (Streptococcus pneumoniae [3]) | MIC (Streptococcus pneumoniae [42])
0.06 mg/L: MIC50 (Streptococcus pneumoniae [14]) | MIC (Streptococcus pneumoniae [38])
1 mg/L: MIC (Streptococcus pneumoniae [12]) | MIC (Streptococcus pneumoniae [15]) | MIC (Streptococcus pneumoniae [18]) | MIC (Streptococcus pneumoniae [21]) | MIC (Streptococcus pneumoniae [29]) | MIC50 (Streptococcus pneumoniae [30]) | MIC90 (Streptococcus pneumoniae [30]) | MIC (Streptococcus pneumoniae [35]) | MIC (Streptococcus pneumoniae [37]) | MIC (Streptococcus pneumoniae [41]) | MIC (Streptococcus pneumoniae [47])
0.12 mg/L: MIC (Streptococcus pneumoniae [33]) | MIC (Streptococcus pneumoniae [39])
0.5 mg/L: MIC (Streptococcus pneumoniae [5]) | MIC (Streptococcus pneumoniae [6]) | MIC (Streptococcus pneumoniae [13]) | MIC (Streptococcus pneumoniae [16]) | MIC50 (Streptococcus pneumoniae [17]) | MIC90 (Streptococcus pneumoniae [17]) | MIC (Streptococcus pneumoniae [19]) | MIC (Streptococcus pneumoniae [20]) | MIC (Streptococcus pneumoniae [22]) | MIC (Streptococcus pneumoniae [24]) | MIC (Streptococcus pneumoniae [25]) | MIC (Streptococcus pneumoniae [26]) | MIC (Streptococcus pneumoniae [28])
0.016 mg/L: MIC (Streptococcus pneumoniae [1]) | MIC50 (Streptococcus pneumoniae [45]) | MIC90 (Streptococcus pneumoniae [45])
0.25 mg/L: MIC (Streptococcus pneumoniae [2]) | MIC (Streptococcus pneumoniae [4]) | MIC (Streptococcus pneumoniae [7]) | MIC (Streptococcus pneumoniae [9]) | MIC (Streptococcus pneumoniae [10]) | MIC (Streptococcus pneumoniae [11]) | MIC90 (Streptococcus pneumoniae [14]) | MIC (Streptococcus pneumoniae [23]) | MIC (Streptococcus pneumoniae [27]) | MIC (Streptococcus pneumoniae [32]) | MIC (Streptococcus pneumoniae [34]) | MIC (Streptococcus pneumoniae [36]) | MIC (Streptococcus pneumoniae [40]) | MIC (Streptococcus pneumoniae [44]) | MIC (Streptococcus pneumoniae [46])
0.008 mg/L: MIC (Streptococcus pneumoniae [43])
